Experimental data from ChEMBL document CHEMBL5712078, “BRD9 Inhibition, Alone or in Combination with Cytostatic Compounds as a Therapeutic Approach in Rhabdoid Tumors” (Int J Mol Sci, 2017).
pIC50: −log10 of the molar value. Active and inactive are the calls of the source. No cut-off for these calls is given here.

Tests used:
[1] = system: BT-12; assay: Induction of apoptosis in human BT-12 cells assessed as necrotic cells incubated for 72 hrs by flow cytometry analysis; assay type: functional, cell-based; conditions: dose 5-20 µM
Procedure, shortened: (§1)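 Annexin V/PI flow assay. G401 at 10,000 cells/mL and BT12 or Chla266 at 30,000 cells/mL were seeded in 12-well plates. Next day medium was replaced with medium holding I-BRD9 or BI-9564 at 0, 5, 10 or 20 µM final for 72 h. Cells were washed in PBS, stained with FITC-Annexin V and propidium iodide for 15 min in the dark at room temperature, then read by flow cytometry. Percentage of dead cells, n ≥3, mean ± SD, one-way ANOVA versus control.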

[2] = system: CHLA-266; assay: Induction of apoptosis in human CHLA-266 cells assessed as necrotic cells at 10 uM incubated for 72 hrs by flow cytometry analysis (Rvb= 5.4+/-1.0 %); assay type: functional; procedure, shortened: as §1
[3] = system: CHLA-266; assay: Induction of cell cycle arrest in human CHLA-266 cells assessed as accumulation of cells at G1 phase at 5 uM incubated for 72 hrs by flow cytometry analysis (reference value: 74.1+/-3.2%); assay type: functional
Procedure, shortened: (§2)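 Cell cycle. Seeding and 72 h treatment as for the apoptosis assay, with I-BRD9 or BI-9564 at 0, 5, 10 or 20 µM final. A 100 µL cell suspension was stained with DAPI and read by flow cytometry. Percentage of cells in G1, n ≥3, mean ± SD, one-way ANOVA versus control.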

[4] = system: BT-12; assay: Induction of cell cycle arrest in human BT-12 cells assessed as accumulation of cells at G1 phase at 10 uM incubated for 72 hrs by flow cytometry analysis (reference value: 65+/-3.9%); assay type: functional; procedure, shortened: as §2
[5] = system: BT-12; assay: Induction of apoptosis in human BT-12 cells assessed as necrotic cells at 10 uM incubated for 72 hrs by flow cytometry analysis (reference value: 10.1+/-2.2%); assay type: functional; procedure, shortened: as §1
[6] = system: BT-12; assay: Induction of apoptosis in human BT-12 cells assessed as necrotic cells at 20 uM incubated for 72 hrs by flow cytometry analysis (Rvb=10.1+/-2.2%); assay type: functional; procedure, shortened: as §1
[7] = system: G-401; assay: Induction of apoptosis in human G-401 cells assessed as necrotic cells at 10 uM incubated for 72 hrs by flow cytometry analysis (Rvb= 6.2+/-0.8 %); assay type: functional; procedure, shortened: as §1
[8] = system: CHLA-266; assay: Anti-proliferative activity against human CHLA-266 cells assessed as cell viability incubated for 144 hrs by MTT assay; assay type: functional, cell-based; conditions: CHLA-266, 144 h
Procedure, shortened: (§3)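 MTT proliferation assay. Cells were seeded at 3000 (BT16, KD, G401) or 5000 (BT12, Chla266) cells per well and drug was added after 24 h, final 0.001–100 µM. Read at 72 or 144 h; 144 h wells got fresh medium and drug on day 3. MTT for 3 h, formazan dissolved in isopropanol/0.04 N HCl, absorbance at 570/630 nm. Technical triplicates, ≥3 independent runs, IC50 derived.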

[9] = system: G-401; assay: Anti-proliferative activity against human G-401 cells assessed as cell viability incubated for 144 hrs by MTT assay; assay type: functional, cell-based; conditions: G-401, 144 h; procedure, shortened: as §3
[10] = system: G-401; assay: Induction of apoptosis in human G-401 cells assessed as necrotic cells at 20 uM incubated for 72 hrs by flow cytometry analysis (Rvb= 6.2+/-0.8 %); assay type: functional; procedure, shortened: as §1
[11] = Anti-proliferative activity against human BT-16 cells assessed as cell viability incubated for 72 hrs by MTT assay; assay type: functional, cell-based; conditions: BT-16, 72 h; procedure, shortened: as §3
[12] = system: G-401; assay: Induction of apoptosis in human G-401 cells assessed as necrotic cells incubated for 72 hrs by flow cytometry analysis; assay type: functional, cell-based; conditions: dose 5-20 µM; procedure, shortened: as §1
[13] = system: G-401; assay: Induction of cell cycle arrest in human G-401 cells assessed as accumulation of cells at G1 phase at 10 uM incubated for 72 hrs by flow cytometry analysis (reference value: 51.7+/-2%); assay type: functional
Procedure, shortened: (§4)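 72 h DAPI flow-cytometry cell-cycle assay. Chla266 in IMDM/20% FBS seeded at 30,000 cells/mL; G401 in DMEM/10% FBS at 10,000 cells/mL; 1 mL/well, 37 °C, 5% CO2. Next day the medium was replaced with inhibitor at final 0, 5, 10 or 20 µM. Cells were harvested, PBS-washed, and the G1 percentage was read. n ≥ 3, mean ± SD, one-way ANOVA vs control.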

[14] = system: CHLA-266; assay: Induction of cell cycle arrest in human CHLA-266 cells assessed as accumulation of cells at G1 phase at 10 uM incubated for 72 hrs by flow cytometry analysis (Rvb =74.1+/-3.2%); assay type: functional; procedure, shortened: as §2
[15] = system: CHLA-266; assay: Anti-proliferative activity against human CHLA-266 cells assessed as cell viability incubated for 72 hrs by MTT assay; assay type: functional, cell-based; conditions: CHLA-266, 72 h; procedure, shortened: as §3
[16] = Anti-proliferative activity against human KD cells assessed as cell viability incubated for 72 hrs by MTT assay; assay type: functional, cell-based; procedure, shortened: as §3
[17] = system: CHLA-266; assay: Induction of apoptosis in human CHLA-266 cells assessed as necrotic cells incubated for 72 hrs by flow cytometry analysis; assay type: functional, cell-based; conditions: dose 5-20 µM; procedure, shortened: as §1
[18] = system: G-401; assay: Induction of cell cycle arrest in human G-401 cells assessed as accumulation of cells at G1 phase at 5 uM incubated for 72 hrs by flow cytometry analysis (reference value: 51.7+/-2%); assay type: functional; procedure, shortened: as §4
[19] = system: CHLA-266; assay: Induction of apoptosis in human CHLA-266 cells assessed as necrotic cells at 5 uM incubated for 72 hrs by flow cytometry analysis (Rvb= 5.4+/-1.0%); assay type: functional; procedure, shortened: as §1
[20] = system: CHLA-266; assay: Induction of apoptosis in human CHLA-266 cells assessed as necrotic cells at 20 uM incubated for 72 hrs by flow cytometry analysis (Rvb= 5.4+/-1.0 %); assay type: functional; procedure, shortened: as §1
[21] = system: BT-12; assay: Induction of cell cycle arrest in human BT-12 cells assessed as accumulation of cells at G1 phase incubated for 72 hrs by flow cytometry analysis; assay type: functional, cell-based; conditions: dose 5-20 µM; procedure, shortened: as §2
[22] = system: CHLA-266; assay: Induction of cell cycle arrest in human CHLA-266 cells assessed as accumulation of cells at G1 phase at 20 uM incubated for 72 hrs by flow cytometry analysis (reference value: 74.1+/-3.2%); assay type: functional; procedure, shortened: as §2
[23] = system: BT-12; assay: Induction of cell cycle arrest in human BT-12 cells assessed as accumulation of cells at G1 phase at 20 uM incubated for 72 hrs by flow cytometry analysis (reference value: 65+/-3.9%); assay type: functional; procedure, shortened: as §2
[24] = system: BT-12; assay: Anti-proliferative activity against human BT-12 cells assessed as cell viability incubated for 72 hrs by MTT assay; assay type: functional, cell-based; conditions: BT-12, 72 h; procedure, shortened: as §3
[25] = Anti-proliferative activity against human KD cells assessed as cell viability incubated for 144 hrs by MTT assay; assay type: functional, cell-based; procedure, shortened: as §3
[26] = system: CHLA-266; assay: Cytotoxicity against human CHLA-266 cells assessed as change in cell viability at 5 to 20 uM treated for 72 hrs; assay type: functional, cell-based; conditions: dose 5-20 µM; procedure, shortened: as §1
[27] = system: BT-12; assay: Induction of apoptosis in human BT-12 cells assessed as necrotic cells at 5 uM incubated for 72 hrs by flow cytometry analysis (reference value: 10.1+/-2.2%); assay type: functional; procedure, shortened: as §1
[28] = system: CHLA-266; assay: Induction of cell cycle arrest in human CHLA-266 cells assessed as accumulation of cells at G1 phase incubated for 72 hrs by flow cytometry analysis; assay type: functional, cell-based; conditions: dose 5-20 µM; procedure, shortened: as §4
[29] = system: G-401; assay: Induction of apoptosis in human G-401 cells assessed as necrotic cells at 5 uM incubated for 72 hrs by flow cytometry analysis (Rvb= 6.2+/-0.8 %); assay type: functional; procedure, shortened: as §1
[30] = system: G-401; assay: Induction of cell cycle arrest in human G-401 cells assessed as accumulation of cells at G1 phase incubated for 72 hrs by flow cytometry analysis; assay type: functional, cell-based; conditions: dose 5-20 µM; procedure, shortened: as §4
[31] = system: BT-12; assay: Induction of cell cycle arrest in human BT-12 cells assessed as accumulation of cells at G1 phase at 5 uM incubated for 72 hrs by flow cytometry analysis (reference value: 65+/-3.9%); assay type: functional; procedure, shortened: as §2
[32] = system: G-401; assay: Anti-proliferative activity against human G-401 cells assessed as cell viability incubated for 72 hrs by MTT assay; assay type: functional, cell-based; conditions: G-401, 72 h; procedure, shortened: as §3
[33] = system: BT-12; assay: Anti-proliferative activity against human BT-12 cells assessed as cell viability incubated for 144 hrs by MTT assay; assay type: functional, cell-based; conditions: BT-12, 144 h; procedure, shortened: as §3

pIC50 [24]: < 4.00
pIC50 [33]: 4.76
Compound: COc1cc(-c2cn(C)c(=O)c3cnccc23)c(OC)cc1CN(C)C
Activity [1]: Dose-Dependent Effect
Activity [2]: 11%
Activity [3]: 80%
Activity [4]: 74%
Activity [5]: 15.9%
Activity [6]: 17.3%
Activity [7]: 7.3%
pIC50 [8]: 4.47
pIC50 [9]: 4.97
Activity [10]: 7.6%
pIC50 [11]: 4.80
Activity [12]: Dose-Dependent Effect
Activity [13]: 59.5%
Activity [14]: 81.2%
pIC50 [15]: < 4.00
pIC50 [16]: 4.65
Activity [17]: Dose-Dependent Effect
Activity [18]: 57.6%
Activity [19]: 10%
Activity [20]: 12.9%
Activity [21]: Dose-Dependent Effect
Activity [22]: 83.6%
Activity [23]: 78.9%
pIC50 [25]: 4.97
Activity [26]: Active
Activity [27]: 14.2%
Activity [28]: Dose-Dependent Effect
Activity [29]: 6.8%
Activity [30]: Dose-Dependent Effect
Activity [31]: 73.1%
pIC50 [32]: 4.90
